Calls of active or inactive are those of the source. The rule behind the calls is not given here.
Assays:
[1] = Cytotoxicity against human NIH-H460 cells assessed as cell viability at 50 nM after 48 hrs by MTT assay relative to control; format: functional; conditions: NIH-H460, 48 h
Procedure, shortened: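 NIH-H460 cells (RPMI 1640, 10% FBS, 1% L-glutamine, penicillin/streptomycin) were seeded at 1 × 10^4 cells/well and exposed to 50 nM for 48 h. MTT was then added at 0.5 mg/mL final in medium for 2 h in the dark at 37 °C. Formazan was dissolved in DMSO for 15 min at RT and read at 570 nm. Output was inhibitory rate (%).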

NIH-H460 [2] = test: Induction of apoptosis in human NIH-H460 cells assessed as caspase-3 activation at 20 nM after 24 hrs by Western blotting analysis; format: functional, cell-based
[3] = Induction of apoptosis in human NIH-H460 cells at 20 nM after 36 hrs by microscopic analysis relative to control; format: functional
Procedure, shortened: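 NIH-H460 cells were exposed to vehicle or 20 nM in serum-free medium for up to 36 h. Detached and attached cells were pooled and stained with 50 μg/mL DAPI plus 100 μg/mL RNase A at 37 °C for 20 min. Apoptotic cells were scored by cytoplasmic shrinkage, membrane blebbing and nuclear condensation/fragmentation, and reported as % apoptotic cells.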

NIH-H460 [4] = test: Induction of apoptosis in human NIH-H460 cells assessed as localization of Nur77 in nucleus at 20 nM after 3 hrs by immunofluorescence microscopic analysis; format: functional, cell-based
Procedure, shortened: (§1)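 NIH-H460 cells on slides were treated with 20 nM for 3 h, then given MitoTracker Red (25 nM) for 15 min. Cells were permeabilised with 0.01% digitonin in PBS for 30 min and blocked with 1% BSA for 30 min. Anti-Nur77 (1:200) was applied for 3 h at RT, then FITC/Cy3 anti-rabbit IgG for 1 h. DAPI marked nuclei, and images were taken by confocal microscopy.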

NIH-H460 [5] = test: Induction of Nur77 protein expression in human NIH-H460 cells at […] by Western blotting analysis; format: functional, cell-based
Procedure, shortened: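 NIH-H460 cells were treated with vehicle or compound, either at 2.5–40 nM for 3 h or at 20 nM over a time course. Equal amounts of lysate were run on 8% SDS-PAGE and blotted to PVDF. Membranes were blocked in 5% milk/TBST and probed overnight at 4 °C with anti-Nur77 (1:1000). Bands were detected by ECL, with β-actin reprobe as loading control.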

NIH-H460 [6] = test: Induction of apoptosis in human NIH-H460 cells assessed as increase in PARP cleavage at 20 nM after 24 hrs by Western blotting analysis; format: functional, cell-based
Procedure, shortened: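 Western blot of NIH-H460 lysates (8% SDS-PAGE, PVDF) probed overnight at 4 °C with anti-PARP (1:1000) to detect cleavage. Detection was by ECL, with β-actin reprobe as loading control. Cleavage was examined at 24 h post-treatment.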

NIH-H460 [7] = test: Induction of apoptosis in human NIH-H460 cells assessed as localization of Nur77 in mitochondria at 20 nM after 3 hrs by immunofluorescence microscopic analysis; format: functional, cell-based; procedure, shortened: as §1
NIH-H460 [8] = test: Induction of apoptosis in human NIH-H460 cells assessed as localization of Nur77 in cytoplasm at 20 nM after 3 hrs by immunofluorescence microscopic analysis; format: functional, cell-based; procedure, shortened: as §1

| SMILES | inhibition at 0.05 µM [1] [%] | also measured |
| --- | --- | --- |
| C[C@@H]1O[C@@H](O[C@H]2CC[C@]3(C)[C@H]4C[C@@H](O)[C@]5(C)[C@@H](C6=CC(=O)OC6)CC[C@]5(O)[C@@H]4CC[C@]3(O)C2)[C@H](O)[C@H](O)[C@H]1O [ANTIOSIDE] | 75.7 | – |
| C[C@]12CC[C@H]3[C@@H](CC[C@]4(O)C[C@@H](O)CC[C@]34C(=O)O[C@@H]3O[C@H](CO)[C@@H](O)[C@H](O)[C@H]3O)[C@@]1(O)CC[C@@H]2C1=CC(=O)OC1 | 11.1 | Activity (NIH-H460 [2]): inactive; Activity [3]: 6.8%; Activity (NIH-H460 [4]): Active; Activity (NIH-H460 [5]): Active |
| C[C@H]1O[C@@H](O[C@H]2CC[C@]3(C(=O)O)[C@H]4C[C@@H](O)[C@]5(C)[C@@H](C6=CC(=O)OC6)CC[C@]5(O)[C@@H]4CC[C@]3(O)C2)[C@H](O)[C@H](O)[C@@H]1O | 7.8 | Activity (NIH-H460 [2]): inactive; Activity [3]: 3.4%; Activity (NIH-H460 [4]): Active; Activity (NIH-H460 [5]): Active |
| C[C@@H]1C[C@@H](O)[C@@H](O)[C@H](O[C@H]2CC[C@]3(C=O)[C@H]4C[C@@H](O)[C@]5(C)[C@@H](C6=CC(=O)OC6)CC[C@]5(O)[C@@H]4CC[C@]3(O)C2)O1 | 81.6 | – |
| CO[C@H]1[C@@H](O[C@H]2CC[C@]3(C=O)[C@H]4CC[C@]5(C)[C@@H](C6=CC(=O)OC6)CC[C@]5(O)[C@@H]4CC[C@]3(O)C2)O[C@H](C)[C@@H](O)[C@H]1O [STROPHATHOJAVOSIDE] | 65 | – |
| C[C@@H]1O[C@@H](O[C@@H]2CC[C@]3(C=O)[C@H]4C[C@@H](O)[C@]5(C)[C@@H](C6=CC(=O)OC6)CC[C@]5(O)[C@@H]4CC[C@]3(O)C2)[C@H](O)[C@H](O)[C@H]1O | 6.3 | – |
| C[C@H]1O[C@@H](O[C@H]2CC[C@]3(C=O)[C@H]4CC[C@]5(C)[C@@H](C6=CC(=O)OC6)CC[C@]5(O)[C@@H]4CC[C@]3(O)C2)[C@H](O)[C@H](O)[C@H]1O [DESGLUCOCHEIROTOXIN] | 76.9 | – |
| C[C@H]1O[C@H](O[C@H]2CC[C@]3(C=O)[C@H]4C[C@@H](O)[C@]5(C)[C@@H](C6=CC(=O)OC6)CC[C@]5(O)[C@@H]4CC[C@]3(O)C2)[C@H](O)[C@H](O)[C@@H]1O [ANTIALLOSIDE] | 70.7 | – |
| C[C@]12CC[C@H]3[C@@H](CC[C@]4(O)C[C@@H](O)CC[C@]34CO[C@@H]3O[C@H](CO)[C@@H](O)[C@H](O)[C@H]3O)[C@@]1(O)CC[C@@H]2C1=CC(=O)OC1 | 29.4 | – |
| C[C@H]1O[C@H](O[C@H]2CC[C@]3(C=O)[C@H]4C[C@@H](O)[C@]5(C)[C@@H](C6=CC(=O)OC6)CC[C@]5(O)[C@@H]4CC[C@]3(O)C2)[C@H](O)[C@H](O)[C@H]1O | 45 | – |
| C[C@@H]1O[C@@H](O[C@H]2CC[C@]3(C=O)[C@H]4C[C@H](O)[C@]5(C)[C@@H](C6=CC(=O)OC6)CC[C@]5(O)[C@@H]4CC[C@]3(O)C2)[C@H](O)[C@H](O)[C@H]1O | 82.8 | – |
| C[C@@H]1O[C@@H](O[C@H]2CC[C@]3(C=O)[C@H]4CC[C@]5(C)[C@@H](C6=CC(=O)OC6)CC[C@]5(O)[C@@H]4CC[C@]3(O)C2)[C@H](O)[C@H](O)[C@H]1O [CONVALLATOXIN] | 82.1 | – |
| C[C@@H]1O[C@H](O[C@@H]2CC[C@]3(C=O)[C@H]4CC[C@]5(C)[C@@H](C6=CC(=O)OC6)CC[C@]5(O)[C@@H]4CC[C@]3(O)C2)[C@H](O)[C@H](O)[C@H]1O [ANTIAROSIDE C] | 18.9 | – |
| C[C@@H]1O[C@@H](O[C@H]2CC[C@@]3(C=O)[C@H](CC[C@@H]4[C@@H]3C[C@@H](O)[C@]3(C)[C@@H](C5=CC(=O)OC5)CC[C@]43O)C2)[C@H](O)[C@H](O)[C@H]1O | 81.9 | – |
| C[C@@H]1O[C@@H](O[C@H]2CC[C@]3(C=O)[C@H]4C[C@@H](O)[C@]5(C)[C@H](C6=CC(=O)OC6)CC[C@]5(O)[C@@H]4CC[C@]3(O)C2)[C@H](O)[C@H](O)[C@H]1O | 6.2 | – |
| C[C@@H]1O[C@H](O[C@H]2CC[C@]3(C=O)[C@H]4C[C@@H](O)[C@]5(C)[C@@H](C6=CC(=O)OC6)CC[C@]5(O)[C@@H]4CC[C@]3(O)C2)[C@H](O)[C@H](O)[C@H]1O | 81.4 | – |

| SMILES | inhibition at 0.05 µM [1] [%] | also measured |
| --- | --- | --- |
| C[C@H]1O[C@@H](O[C@@H]2CC[C@]3(C=O)[C@H]4CC[C@]5(C)[C@@H](C6=CC(=O)OC6)CC[C@]5(O)[C@@H]4CC[C@]3(O)C2)[C@H](O)[C@H](O)[C@H]1O | 6.8 | – |
| C[C@H]1O[C@@H](O[C@H]2CC[C@]3(CO)[C@H]4CC[C@]5(C)[C@@H](C6=CC(=O)OC6)CC[C@]5(O)[C@@H]4CC[C@]3(O)C2)[C@H](O)[C@H](O)[C@H]1O [DEGLUCOCHEIROTOXOL] | 67.9 | – |
| C[C@H]1O[C@@H](O[C@H]2CC[C@@]3(C=O)[C@H](CC[C@@H]4[C@@H]3C[C@@H](O)[C@]3(C)[C@@H](C5=CC(=O)OC5)CC[C@]43O)C2)[C@H](O)[C@H](O)[C@H]1O | 82.3 | – |
| C[C@H]1O[C@@H](O[C@H]2CC[C@@]3(CO)[C@H](CC[C@@H]4[C@@H]3C[C@@H](O)[C@]3(C)[C@@H](C5=CC(=O)OC5)CC[C@]43O)C2)[C@H](O)[C@H](O)[C@H]1O | 63.8 | – |
| CO[C@H]1[C@@H](O[C@H]2CC[C@]3(C=O)[C@H]4C[C@@H](O)[C@]5(C)[C@@H](C6=CC(=O)OC6)CC[C@]5(O)[C@@H]4CC[C@]3(O)C2)O[C@H](C)[C@@H](O)[C@@H]1O [TOXICARIOSIDE B] | 71.4 | – |
| C[C@H]1O[C@@H](O[C@H]2CC[C@]3(C)[C@H]4C[C@@H](O)[C@]5(C)[C@@H](C6=CC(=O)OC6)CC[C@]5(O)[C@@H]4CC[C@]3(O)C2)[C@H](O)[C@H](O)[C@H]1O | 33.9 | – |
| C[C@H]1O[C@@H](O[C@@H]2CC[C@]3(C=O)[C@H]4C[C@@H](O)[C@]5(C)[C@@H](C6=CC(=O)OC6)CC[C@]5(O)[C@@H]4CC[C@]3(O)C2)[C@H](O)[C@H](O)[C@H]1O | 3.2 | – |
| C[C@@H]1O[C@@H](O[C@H]2CC[C@]3(CO)[C@H]4C[C@@H](O)[C@]5(C)[C@@H](C6=CC(=O)OC6)CC[C@]5(O)[C@@H]4CC[C@]3(O)C2)[C@H](O)[C@H](O)[C@H]1O | 60.2 | – |
| C[C@H]1O[C@@H](O[C@H]2CC[C@]3(C=O)[C@H]4C[C@@H](O)[C@]5(C)[C@H](C6=CC(=O)OC6)CC[C@]5(O)[C@@H]4CC[C@]3(O)C2)[C@H](O)[C@H](O)[C@H]1O | 9.3 | – |
| C[C@@H]1O[C@H](O[C@H]2CC[C@]3(CO)[C@H]4CC[C@]5(C)[C@@H](C6=CC(=O)OC6)CC[C@]5(O)[C@@H]4CC[C@]3(O)C2)[C@H](O)[C@H](O)[C@H]1O [CONVALLATOXOL] | 80.7 | – |
| C[C@@H]1O[C@@H](O[C@H]2CC[C@@]3(CO)[C@H](CC[C@@H]4[C@@H]3CC[C@]3(C)[C@@H](C5=CC(=O)OC5)CC[C@]43O)C2)[C@H](O)[C@H](O)[C@H]1O | 82.4 | – |
| C[C@H]1O[C@@H](O[C@H]2CC[C@]3(C)[C@H]4C[C@@H](O)[C@]5(C)[C@@H](C6=CC(=O)OC6)CC[C@]5(O)[C@@H]4CC[C@]3(O)C2)[C@H](O)[C@H](O)[C@@H]1O [ANTIOGOSIDE] | 34.3 | – |
| C[C@H]1O[C@@H](O[C@H]2CC[C@]3(CO)[C@H]4C[C@@H](O)[C@]5(C)[C@@H](C6=CC(=O)OC6)CC[C@]5(O)[C@@H]4CC[C@]3(O)C2)[C@H](O)[C@H](O)[C@H]1O | 64.2 | – |
| C[C@H]1O[C@@H](O[C@H]2CC[C@]3(C=O)[C@H]4C[C@@H](O)[C@]5(C)[C@@H](C6=CC(=O)OC6)CC[C@]5(O)[C@@H]4CC[C@]3(O)C2)[C@H](O)[C@H](O)[C@@H]1O | 78.9 | Activity (NIH-H460 [2]): Active; Activity (NIH-H460 [6]): Active; Activity [3]: 22.3%; Activity (NIH-H460 [7]): Active; Activity (NIH-H460 [8]): Active; Activity (NIH-H460 [4]): Active; Activity (NIH-H460 [5]): Active |
| C[C@H]1O[C@@H](O[C@@H]2CC[C@]3(C=O)[C@H]4C[C@@H](O)[C@]5(C)[C@@H](C6=CC(=O)OC6)CC[C@]5(O)[C@@H]4CC[C@]3(O)C2)[C@H](O)[C@H](O)[C@@H]1O | 6.9 | – |

— ChEMBL document CHEMBL2417467, “Antiproliferative cardiac glycosides from the latex of Antiaris toxicaria” (J Nat Prod, 2013)
